Experimental data: BindingDB's records for doi:10.1016/j.bmc.2014.05.061 (Academy of Sciences of The Czech Republic, 2014)

Target: Glutamate carboxypeptidase 2 (Homo sapiens, UniProt Q04609)
Assay: Inhibition of human recombinant N-terminal Avi-tagged glutamate carboxypeptidase 2 extracellular domain (44 to 750 amino acids) using pteroyl-di-L-glutamate substrate by HPLC method
Method in brief: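 Avi-GCPII (0.2 ng) in 25 mM Bis-Tris propane, 150 mM NaCl, 0.001% octaethylene glycol monododecyl ether, pH 7.4, preincubated with inhibitor (ten concentrations) 5 min at 37 °C. Reaction started with pteroyl-di-L-glutamate (20 µl of 4 µM stock), run 20 min at 37 °C, stopped with 2-PMPA. Substrate and product separated by isocratic HPLC, detected at 281 nm; IC50 from full curves, Ki mean ± SD, duplicate or triplicate.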

Chain of Glutamate carboxypeptidase 2 (Q04609 whole entry, the tested form may be a part): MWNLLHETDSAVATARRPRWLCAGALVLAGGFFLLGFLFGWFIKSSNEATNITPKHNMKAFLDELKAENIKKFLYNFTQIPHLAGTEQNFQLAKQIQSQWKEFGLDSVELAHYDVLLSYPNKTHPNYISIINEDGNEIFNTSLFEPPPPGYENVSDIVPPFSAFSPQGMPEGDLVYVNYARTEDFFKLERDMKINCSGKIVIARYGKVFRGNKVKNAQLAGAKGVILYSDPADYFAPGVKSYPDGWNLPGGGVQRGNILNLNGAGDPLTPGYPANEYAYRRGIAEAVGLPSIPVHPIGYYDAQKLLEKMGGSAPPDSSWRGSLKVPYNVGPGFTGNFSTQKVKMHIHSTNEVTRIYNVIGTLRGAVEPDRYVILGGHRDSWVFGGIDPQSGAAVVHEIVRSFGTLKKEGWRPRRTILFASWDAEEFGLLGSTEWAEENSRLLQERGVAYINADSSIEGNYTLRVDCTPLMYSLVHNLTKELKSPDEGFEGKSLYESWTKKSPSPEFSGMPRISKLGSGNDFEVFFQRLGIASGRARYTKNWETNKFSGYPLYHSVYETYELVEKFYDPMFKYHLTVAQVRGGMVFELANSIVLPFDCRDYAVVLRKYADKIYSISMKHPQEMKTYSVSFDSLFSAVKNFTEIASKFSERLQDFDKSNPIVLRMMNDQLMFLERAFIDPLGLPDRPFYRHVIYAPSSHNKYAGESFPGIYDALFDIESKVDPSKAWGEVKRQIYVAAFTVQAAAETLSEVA

O=C(O)CC[C@H](NC(=O)N[C@@H](CCCCNC(=O)Nc1ccc(Br)cc1OCCNC(=O)CCOCCOCCOCCOCCOCCOCCOCCOCCOCCOCCOCCOCCNC(=O)CCCC[C@@H]1SC[C@@H]2NC(=O)N[C@@H]21)C(=O)O)C(=O)O
Ki: 0.221 nM
